These results are taken from ChEMBL document CHEMBL4368874, “Synthesis, biological evaluation, and structure activity relationship (SAR) study of pyrrolidine amide derivatives as N-acylethanolamine acid amidase (NAAA) inhibitors” (Medchemcomm, 2019).

The chains are these.
T1: Fatty-acid amide hydrolase 1 (Rattus norvegicus, UniProt P97612)
T1 sequence (P97612 whole entry): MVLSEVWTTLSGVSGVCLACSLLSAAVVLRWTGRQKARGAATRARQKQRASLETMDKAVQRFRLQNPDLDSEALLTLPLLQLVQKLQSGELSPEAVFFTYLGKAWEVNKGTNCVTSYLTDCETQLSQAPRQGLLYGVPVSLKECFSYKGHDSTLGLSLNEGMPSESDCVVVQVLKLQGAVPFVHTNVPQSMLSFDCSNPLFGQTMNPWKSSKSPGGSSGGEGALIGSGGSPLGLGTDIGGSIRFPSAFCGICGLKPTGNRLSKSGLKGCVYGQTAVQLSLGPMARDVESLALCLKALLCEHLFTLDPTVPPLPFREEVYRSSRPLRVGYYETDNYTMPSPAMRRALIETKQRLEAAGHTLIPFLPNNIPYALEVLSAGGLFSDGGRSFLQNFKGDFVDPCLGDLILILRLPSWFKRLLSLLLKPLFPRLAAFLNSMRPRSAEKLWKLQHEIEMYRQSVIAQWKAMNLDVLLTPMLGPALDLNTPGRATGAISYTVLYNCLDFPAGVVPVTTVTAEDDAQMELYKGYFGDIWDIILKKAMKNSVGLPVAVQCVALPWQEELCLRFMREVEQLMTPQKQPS

T2: N-acylethanolamine-hydrolyzing acid amidase (Rattus norvegicus, UniProt Q5KTC7)
T2 sequence (Q5KTC7 whole entry): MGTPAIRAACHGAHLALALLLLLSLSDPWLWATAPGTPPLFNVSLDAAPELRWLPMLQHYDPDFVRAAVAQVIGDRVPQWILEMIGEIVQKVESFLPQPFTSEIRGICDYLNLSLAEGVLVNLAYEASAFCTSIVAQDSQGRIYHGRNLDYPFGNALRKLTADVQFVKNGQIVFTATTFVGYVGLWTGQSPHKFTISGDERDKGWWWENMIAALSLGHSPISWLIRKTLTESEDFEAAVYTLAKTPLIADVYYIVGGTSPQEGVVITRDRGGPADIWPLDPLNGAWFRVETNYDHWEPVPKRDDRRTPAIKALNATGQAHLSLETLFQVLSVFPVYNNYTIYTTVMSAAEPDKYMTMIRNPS

T3: Acid ceramidase (Rattus norvegicus) (UniProt Q6P7S1)
T3 sequence (whole entry): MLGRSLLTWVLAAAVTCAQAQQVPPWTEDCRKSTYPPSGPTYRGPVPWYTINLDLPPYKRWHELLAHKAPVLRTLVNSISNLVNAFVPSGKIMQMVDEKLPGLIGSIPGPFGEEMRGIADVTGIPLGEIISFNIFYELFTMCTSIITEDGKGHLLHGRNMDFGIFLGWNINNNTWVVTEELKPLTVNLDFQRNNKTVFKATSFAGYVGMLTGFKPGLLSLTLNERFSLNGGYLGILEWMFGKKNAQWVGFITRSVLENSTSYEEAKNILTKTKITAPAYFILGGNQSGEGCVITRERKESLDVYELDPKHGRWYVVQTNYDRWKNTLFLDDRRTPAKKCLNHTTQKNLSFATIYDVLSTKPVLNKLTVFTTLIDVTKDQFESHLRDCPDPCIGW

B1: N-acylethanolamine-hydrolyzing acid amidase (Rattus norvegicus), Q5KTC7 (protein)
chain: T2 sequence (Q5KTC7 whole entry)

What is called IC50 is the concentration at which inhibition is half-maximal. By Vmax is commonly meant the rate approached at saturating substrate. What is called Km is the substrate concentration at which the rate is half of its maximum. The term inhibition denotes the relative decrease from the control value, in per cent.

For one data set, the species on record is Rattus norvegicus. Put plainly: Selectivity ratio of IC50 for rat FAAH expressed in HEK293 cells to IC50 for rat […]. The data set is classed as cell-based.
Conditions: not given
Regarding `O=C(CCc1ccc(C2CCCCC2)cc1)N1CCCC1`, the Ratio IC50 is over 200.

In the next data set the target is T1, Fatty-acid amide hydrolase 1. Put plainly: Inhibition of rat FAAH expressed in HEK293 cells using [3H]AEA as substrate after 30 mins HPLC-MS/MS analysis. The data set is classed as cell-based. Conditions: in the assay text read “anandamide” for “[3H]AEA”. Put shortly:
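Lysate supernatant from HEK293 cells overexpressing rat FAAH (sonication in Tris-sucrose, 800 × g spin). 30 µg protein incubated at 37 °C with 25 µM anandamide in 50 mM Tris-HCl pH 8.0 containing 0.05% fatty-acid-free BSA. Quenched with methanol containing heptadecanoic acid internal standard; remaining substrate quantified by HPLC-MS/MS; IC50 by curve fitting.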
Molecule `O=C(CCCCc1ccc2c(c1)OCO2)N1CCCC1` gave a 50% inhibitory concentration (IC50) of 42.8 µM. The same measure, in the same setting: with `O=C(CCC1CCC(Oc2ccccc2)CC1)N1CCCC1` (stereo not drawn) the figure was 45.1 µM. Same read-out and setting: with `O=C(CCc1ccc(-c2ccc3c(c2)OCO3)cc1)N1CCCC1` the figure was 91 µM. Still for that read-out and setting: with `O=C(CCc1ccc(-c2ccccc2)cc1)N1CCCC1` the figure was 91.5 µM. With `O=C(CCC1CCC(c2ccccc2)CC1)N1CCCC1` (stereo not drawn), the IC50 turned out to be 66 µM. Still for that read-out and setting: with `O=C(CCc1ccc(Oc2ccccc2)cc1)N1CCCC1` the figure was 120 µM.

A further data set concerns the target T2, N-acylethanolamine-hydrolyzing acid amidase. Put plainly: Inhibition of rat NAAA expressed in HEK293 cells using heptadecenoylethanolamide as substrate after 30 mins HPLC-MS/MS analysis.
Conditions: not given
The procedure, abridged: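 Enzyme source: HEK293 cells stably overexpressing rat NAAA, grown in DMEM/10% FBS with G418. Cells were sonicated in 20 mM Tris-HCl pH 7.5 with 0.32 M sucrose, and the 800 × g supernatant was used. 30 µg protein was incubated with 25 µM heptadecenoylethanolamide for 30 min at 37 °C in 50 mM phosphate pH 4.5 with 0.1% Triton X-100 and 3 mM DTT. Stopped with methanol containing heptadecanoic acid internal standard; remaining substrate measured by HPLC-MS/MS; IC50 from curve fitting.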
On to `O=C(CCCCCCc1ccccn1)N1CCCC1`, for which the IC50 is over 100 µM. On the same count and under the same terms, the result for `Cc1ccc(-c2ccc(CCC(=O)N3CCCC3)cc2)cc1` reads 33.2 µM; that for `O=C(CCc1ccc(-c2cccc(Cl)c2)cc1)N1CCCC1`, 25.4 µM; that for `O=C(CCCCCCc1ccccc1F)N1CCCC1`, 13.7 µM.

`O=C(CCCCCCc1cccc(F)c1)N1CCCC1` had an IC50 of 7.3 µM. The same measure, in the same setting: the result for `O=C(CCc1ccc(OC2CCCCC2)cc1)N1CCCC1` reads 0.7 µM; that for `O=C(CCc1ccc(-c2ccccc2F)cc1)N1CCCC1`, 2.8 µM.

In turn, `O=C(CCc1ccc(-c2cccc(F)c2)cc1)N1CCCC1` showed an IC50 of 1.8 µM. Same read-out and setting: the result for `O=C(CCCCCCc1cccc(O)c1)N1CCCC1` reads over 100 µM; that for `O=C(CCCCc1ccc2c(c1)OCO2)N1CCCC1`, 5.5 µM.

Molecule `COc1cccc(CCCCCCC(=O)N2CCCC2)c1` yielded a concentration for half-maximal inhibition (IC50) of over 100 µM. On the same count and under the same terms, with `O=C(CCC1CCC(Oc2ccccc2)CC1)N1CCCC1` (stereo not drawn) the figure was 2.8 µM; with `O=C(CCc1ccc(-c2ccccc2Cl)cc1)N1CCCC1`, over 100 µM. In the case of `O=C(CCCCCCc1cccs1)N1CCCC1`, the 50% inhibitory concentration (IC50) is 14.1 µM. Same read-out and setting: with `O=C(O)c1ccc(CCCCCCC(=O)N2CCCC2)cc1` the figure was over 100 µM; with `O=C(CCCCCCc1ccc(F)cc1)N1CCCC1`, 8 µM. Still for that read-out and setting: the result for `O=C(CCCCCCc1ccccc1Cl)N1CCCC1` reads over 100 µM; that for `O=C(CCc1ccc(-c2ccc3c(c2)OCO3)cc1)N1CCCC1`, over 100 µM; that for `O=C(O)c1cccc(CCCCCCC(=O)N2CCCC2)c1`, over 100 µM.

`COc1ccc(CCCCCCC(=O)N2CCCC2)cc1` gave an IC50 of 35.4 µM. In turn, `Cc1cccc(-c2ccc(CCC(=O)N3CCCC3)cc2)c1` showed an IC50 of 16.5 µM. Same read-out and setting: with `O=C(CCCCCCC1CCCCC1)N1CCCC1` the figure was 5.7 µM; with `O=C(CCCCCCc1ccc(O)cc1)N1CCCC1`, 5.6 µM. As to `O=C(CCc1ccc(-c2ccsc2)cc1)N1CCCC1`, the IC50 was 2.5 µM. Same read-out and setting: with `CCCc1ccc(CCCCCCC(=O)N2CCCC2)cc1` the figure was over 100 µM; with `O=C(CCCCCCc1ccsc1)N1CCCC1`, 13.2 µM; with `COC(=O)c1cccc(CCCCCCC(=O)N2CCCC2)c1`, over 100 µM.

For `Cc1cccc(CCCCCCC(=O)N2CCCC2)c1`, the 50% inhibitory concentration (IC50) came out at 8.3 µM.

`O=C(CCCCCCc1ccc(Cl)cc1)N1CCCC1` displayed an IC50 of 34.5 µM. This IC50 lies about 4.2-fold higher than the previous one.

`O=C(CCCC/C=C/c1cccc(OCc2ccccc2)c1)N1CCCC1`: the IC50 was over 100 µM.

On to `CCCc1cccc(CCCCCCC(=O)N2CCCC2)c1`, for which the IC50 is over 100 µM. Same read-out and setting: with `O=C(CCC1CCC(c2ccccc2)CC1)N1CCCC1` (stereo not drawn) the figure was 0.48 µM; with `Cc1ccc(CCCCCCC(=O)N2CCCC2)cc1`, 9.6 µM.

Consider `O=C(CCc1ccc(-c2ccccn2)cc1)N1CCCC1`, for which the IC50 was over 100 µM. The same measure, in the same setting: with `O=C(CCCCCCc1cccc(Cl)c1)N1CCCC1` the figure was 3.7 µM. With `O=C(CCc1ccc(-c2cccnc2)cc1)N1CCCC1`, the IC50 is over 100 µM. Still for that read-out and setting: with `O=C(CCc1ccc(-c2ccc(F)cc2)cc1)N1CCCC1` the figure was 3.4 µM.

Molecule `O=C(CCc1ccc(-c2cccs2)cc1)N1CCCC1` yielded an IC50 of over 100 µM.

In turn, `O=C(/C=C/C=C/c1ccc2c(c1)OCO2)N1CCCC1` [TRICHOSTACHINE] yielded a 50% inhibitory concentration (IC50) of 4.1 µM. On the same count and under the same terms, the result for `O=C(CCc1ccc(C2CCCCC2)cc1)N1CCCC1` reads 0.5 µM. Still for that read-out and setting: the result for `COC(=O)c1ccc(CCCCCCC(=O)N2CCCC2)cc1` reads over 100 µM; that for `O=C(CCCCCCc1cccnc1)N1CCCC1`, over 100 µM. Take `Cc1ccccc1CCCCCCC(=O)N1CCCC1`: 68.4 µM corresponded to half-maximal inhibition (IC50).

`O=C(CCc1ccc(-c2ccc(Cl)cc2)cc1)N1CCCC1` yielded a half-inhibitory concentration (IC50) of 48.6 µM. The IC50 values of the last two molecules are within 1.5-fold of each other. On to `Cc1ccccc1-c1ccc(CCC(=O)N2CCCC2)cc1`, for which the IC50 was over 100 µM. The same measure, in the same setting: with `O=C(CCc1ccc(Oc2ccccc2)cc1)N1CCCC1` the figure was over 100 µM; with `O=C(CCCC/C=C/c1ccc(OCc2ccccc2)cc1)N1CCCC1`, over 100 µM.

Compound in another data set: O=C(/C=C/c1ccc(-c2ccccc2)cc1)N1CCCC1
Put plainly: Competitive inhibition of rat NAAA expressed in HEK293 cells assessed as substrate Vmax at 5 uM using heptadecenoylethanolamide as substrate after 30 mins by Michaelis Menten plot analysis (reference value: 5.89 +/- 0.12 nmol/min/mg protein). The data set is classed as cell-based.
Conditions: not given
In the case of B1, the Vmax came to 5.88 nmol/min/mg.

For the next data set, the target named is T1, Fatty-acid amide hydrolase 1. Put plainly: Inhibition of rat FAAH expressed in HEK293 cells using anandamide as substrate after 30 mins HPLC-MS/MS analysis.
Conditions: not given
The molecule `O=C(/C=C/C=C/c1ccc2c(c1)OCO2)N1CCCC1` [TRICHOSTACHINE] had a concentration for half-maximal inhibition (IC50) of 61.3 µM. In other words, the double-digit micromolar range.

Compound in another data set: O=C(/C=C/c1ccc(-c2ccccc2)cc1)N1CCCC1
Put plainly: Competitive inhibition of rat NAAA expressed in HEK293 cells assessed as substrate Km at 5 uM using heptadecenoylethanolamide as substrate after 30 mins by Michaelis Menten plot analysis (reference value: 207 +/- 16 uM). The data set is classed as cell-based.
Conditions: not given
B1: the Michaelis constant (Km) was 322 µM.

In a further data set the target is T3, Acid ceramidase (Rattus norvegicus). Put plainly: Inhibition of rat acid ceramidase at 100 uM using N-lauroylceramide as substrate after 30 mins by LC-MS analysis relative to control.
Conditions: not given
The procedure, abridged: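 100 µg recombinant rat acid ceramidase incubated for 30 min at 37 °C in 50 mM phosphate pH 5.0 with 0.1% Triton X-100, 3 mM DTT, 100 µM N-lauroylceramide substrate and test compound. Stopped with methanol containing 1 nmol heptadecanoic acid; products analysed by LC/MS.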
The molecule `O=C(CCc1ccc(C2CCCCC2)cc1)N1CCCC1` came in with an inhibition of under 10%.
